High-throughput results: PubChem BioAssay, several laboratories
GPR7 antag: GPR7 receptor antagonists, primary screen, cell-based, fluorescence, single concentration; inhibition, % at 4.4 µM; GPR7-expressing cells, fluorescence antagonist assay; 290,000 compounds, 1.1% hits; in the data active = inhibition above about 16%, passing the limit was not always enough;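 also: cells stimulated with the agonist NPW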
Target sequence (P48145 whole entry, looked up): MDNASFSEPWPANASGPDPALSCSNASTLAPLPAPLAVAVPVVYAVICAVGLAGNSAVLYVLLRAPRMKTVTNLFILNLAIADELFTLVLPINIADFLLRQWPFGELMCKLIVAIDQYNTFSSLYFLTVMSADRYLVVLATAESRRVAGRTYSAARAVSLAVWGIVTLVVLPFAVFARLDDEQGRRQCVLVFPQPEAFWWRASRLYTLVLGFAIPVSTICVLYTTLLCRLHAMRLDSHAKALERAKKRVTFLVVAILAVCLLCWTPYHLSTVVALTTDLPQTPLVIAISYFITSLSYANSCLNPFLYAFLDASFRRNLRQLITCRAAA
MPTP block: mitochondrial permeability transition pore inhibitors, primary screen, biochemical, isolated mouse mitochondria, absorbance | Ca2+ swelling absorbance, 30 min | inhibition, % at 10 µM | 360,000 compounds, 1.4% hits;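 active = inhibition of 50% or more, scaled per plate between neutral and stimulator controls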
TAAR1 antagonist: human TAAR1 antagonists, primary screen, Fluo-8 calcium fluorescence, CHO RD-HGA16 cells; antagonist; inhibition, % at 3 µM; 360,000 compounds, 1.5% hits;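 active = inhibition above a per-plate cutoff, the mean inhibition of test compounds on that plate plus 3 SD, cut at about 49% in these data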
Target sequence (Q96RJ0 whole entry, looked up): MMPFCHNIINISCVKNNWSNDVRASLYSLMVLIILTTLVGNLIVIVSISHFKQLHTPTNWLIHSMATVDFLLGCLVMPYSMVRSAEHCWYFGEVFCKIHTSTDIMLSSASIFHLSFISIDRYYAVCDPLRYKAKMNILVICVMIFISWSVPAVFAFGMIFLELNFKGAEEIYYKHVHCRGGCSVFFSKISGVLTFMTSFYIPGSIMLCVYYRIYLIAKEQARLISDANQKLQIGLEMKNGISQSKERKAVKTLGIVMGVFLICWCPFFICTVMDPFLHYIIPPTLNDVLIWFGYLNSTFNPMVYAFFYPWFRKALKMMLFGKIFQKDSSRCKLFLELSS
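Material: RD-HGA16 CHO cells with stable hTAAR1 and Gα16; Dosing: single nominal final test compound concentration of 3 µM; Schedule: seeding 17-24 h prior, 75-min 37 °C, 30-min RT dye loading; Detection: kinetic Fluo-8 calcium fluorescence measurement; Measure: % inhibition from peak post-agonist over basal fluorescence ratio; Benchmarks: vehicle and agonist controls.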
TAAR1 ag: human TAAR1 agonists, primary screen, Fluo-8 calcium fluorescence, CHO RD-HGA16 cells. Trace amine-associated receptor 1 (Homo sapiens), Q96RJ0. vehicle wells 0%, saturating PEA agonist 100%. activation, % at 3 µM. 360,000 compounds, 0.99% hits. AID 624467, 2012;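 active = activation above the mean activation of all test compounds in the run plus 3 SD, cut at about 38% in these data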
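System: CHO RD-HGA16 cells carrying human TAAR1 plus Gα16; Incubation: 17-24 h seeding, 75 min 37 °C dye, 30 min RT; Measured by: Fluo-8 fluorescence, 5 s baseline then 140 s kinetic read; Control set: DMSO and PEA EC100; Replication: single well for each compound.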
DAGLB inh: DAGLB lipase inhibitors, primary screen, biochemical, fluorescence, HTS | HEK293T DAGLB membrane lysate, EnzChek fluorogenic substrate | inhibition, % at 5.17 µM | 340,000 compounds, 0.059% hits; in the data active = inhibition above about 34%
nonsel antag count: nonselective antagonists in TAAR1 counter-screen cells, counter-screen for hTAAR1 antagonist project, cell-based, fluorescence, calcium; shares compounds with TAAR1 antagonist; counterscreen cell line, antagonist mode; inhibition, % at 3 µM; 2,400 compounds, 77% hits; AID 651780, 2012; in the data active = inhibition above about 22%;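 also: CHO-Ga16 host cells stimulated with ATP at an EC80 level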
TAAR1 antag conf: human TAAR1 antagonists, retest of hits, confirmation, cell-based, fluorescence. shares compounds with TAAR1 antagonist. TAAR1-expressing cells, fluorescence antagonist read-out. inhibition, % at 3 µM. 2,400 compounds, 40% hits; in the data active = inhibition above about 49%;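 also: CHO-Ga16 host cells challenged with agonist PEA near its EC80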
Ga16 ag counter: calcium activation in Ga16-expressing cells, counter-screen for TAAR1 antagonist project, cell-based, fluorescence. shares compounds with TAAR1 antagonist. agonist counterscreen. activation, % at 3 µM. 2,400 compounds, 18% hits; in the data active = activation above about 12%
TAAR1 ag counter: TAAR1 activation by candidate antagonists – cell-based, fluorescence, counter-screen for TAAR1 antagonist project | shares compounds with TAAR1 antagonist | hTAAR1 cell line, agonist mode | activation, % at 3 µM | 2,400 compounds, 2% hits | AID 651955, 2012; in the data active = activation above about 37%;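 also: CHO cells stably expressing TAAR1 with calcium dye readout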
A number is an active result; i = inactive; nt = not tested or not shown. Most compounds without a hit are left out; they make up all but 4% or so of the library.

SMILES	GPR7 antag	MPTP block	TAAR1 antagonist	TAAR1 ag	DAGLB inh	nonsel antag count	TAAR1 antag conf	Ga16 ag counter	TAAR1 ag counter
O=C(Nc1cccc(NC(=O)c2cncc(Br)c2)c1)c1cncc(Br)c1	i	i	67	i	i	29	52	17	i
COc1ccc2c(c1)C(SCC(=O)NCCc1ccc(Cl)cc1)CC(C)(C)O2 (centres undefined)	i	i	62	i	i	i	i	i	i
COc1ccc(-c2nc3c(Cl)cc(C(F)(F)F)cn3c2Cc2ccsc2)cc1OC	nt	i	i	i	nt	nt	nt	nt	nt
O=C(CCn1c(=O)oc2ccccc21)N(Cc1ccccc1)c1ccccc1	i	i	69	i	i	23	50	i	i
COc1ccc(C)cc1S(=O)(=O)N1CCCC(N2CCN(c3ccccc3)CC2)C1 (centres undefined)	nt	i	i	i	i	nt	nt	nt	nt
NC(=S)N/N=C/c1cccc(O)c1O	i	i	i	i	i	nt	nt	nt	nt
C[C@@H](C(=O)O)[C@H]1C[C@]1(C)[C@H](NC(=O)OCc1ccccc1)c1ccccc1	i	i	75	i	i	i	i	i	i
CCOc1c(Br)cc(C(=O)Nc2cccc(S(=O)(=O)N3CCOCC3)c2)cc1OC	nt	i	i	i	i	nt	nt	nt	nt
CC1(c2nnc(-c3cccc(Cl)c3)o2)CC(c2c(Cl)cccc2Cl)=NO1 (centres undefined)	nt	i	64	i	i	22	i	i	i
C=CCOC(=O)C1=C(C)NC(SCC(=O)N(CC)CC)=C(C#N)C1c1ccco1 (centres undefined)	i	i	i	i	i	nt	nt	nt	nt
CN(c1ccc(OCC(=O)OCC(=O)c2c(N)n(C)c(=O)n(C)c2=O)cc1)S(=O)(=O)c1ccc2ccccc2c1	i	i	76.9	i	i	34.8	56.4	i	i
Cc1ccc(-n2c(C)cc(/C=N/NC(N)=S)c2C)cc1	i	i	90	i	i	i	91	i	i
C=CCn1c(=O)/c(=C/c2ccc(Cl)cc2)s/c1=C(/C#N)c1nnc2n1CCCCC2	i	i	50	i	i	27	i	i	i
COc1ccccc1CNC(=O)Nc1nc(C(N)CCc2ccccc2)cs1 (centres undefined)	nt	i	i	i	nt	nt	nt	nt	nt
O=C(N[C@H](Cc1ccccc1)C(=O)NCCN1CCOCC1)[C@H]1O[C@@H](n2ccc(=O)[nH]c2=O)[C@H](O)[C@@H]1O	nt	nt	i	i	nt	nt	nt	nt	nt
CCOC(=O)C1CCN(C(=S)Nc2ccccc2)CC1	i	i	i	i	i	nt	nt	nt	nt
COc1ccc(C(NC(=O)C2CCN(CCOc3ccc(Cl)cc3)CC2)c2cccs2)cc1 (centres undefined)	nt	i	i	i	nt	nt	nt	nt	nt
COc1ccc(CCNC(=O)c2ccc3c(c2)N(Cc2ccccc2)CCS3)cc1OC	i	i	80	i	i	40	62	i	i
CCN(CC)CCN1C(=O)C(O)=C(C(=O)c2cc3ccccc3o2)C1c1cccnc1 (centres undefined)	i	i	i	i	i	nt	nt	nt	nt
CCOC(=O)c1ccc(NC(=O)C2CCCN(S(=O)(=O)c3ccc(F)cc3)C2)cc1 (centres undefined)	i	i	67	i	i	39	62	13	i
N#Cc1ccccc1S(=O)(=O)N1CCN(CC(=O)Nc2ccccc2C(=O)NC2CC2)CC1	nt	i	56	i	i	24	i	i	i
Cc1ccc(-c2nnc(SCC(=O)N/N=C/c3ccccc3C(=O)O)n2-c2ccc(Cl)cc2)cc1	i	i	i	i	i	nt	nt	nt	nt
C[C@H](CO)N1C[C@H](C)[C@@H](CN(C)C(=O)Nc2ccc3c(c2)OCO3)Oc2c(NC(=O)Nc3ccccc3)cccc2C1=O	nt	i	58	i	i	26	i	i	i
COC(=O)CSc1nnc(-c2ccc(S(=O)(=O)NCc3ccccc3Cl)cc2)o1	i	i	i	i	i	nt	nt	nt	nt
O=S(=O)(c1ccccc1)n1cc(-c2cccc3nccn23)c2ccccc21	nt	i	i	i	nt	nt	nt	nt	nt
SMILES	GPR7 antag	MPTP block	TAAR1 antagonist	TAAR1 ag	DAGLB inh	nonsel antag count	TAAR1 antag conf	Ga16 ag counter	TAAR1 ag counter
CC1(Cc2ccccc2OC(F)(F)F)C(=O)Nc2c(Cl)ccc(Cl)c21 (centres undefined)	nt	i	i	i	nt	nt	nt	nt	nt
COc1cc(OC)cc(C(=O)N[C@H](C(=O)OCC(=O)Nc2ccc(C(N)=O)cc2)C(C)C)c1	i	i	i	i	i	nt	nt	nt	nt
CC(C)c1ccc(NC(=O)C2Cc3c(-c4cccc(F)c4)ccnc3O2)cc1 (centres undefined)	nt	i	i	i	nt	nt	nt	nt	nt
O=C(C[C@@H]1C/C=C\C[C@H](Cc2ccc(F)cc2)C(=O)OC[C@H]2CCCN2C1=O)N[C@H](CO)Cc1ccccc1	nt	i	61	i	i	23	i	i	i
CC(C)(C)OC(=O)C[C@H]1C/C=C\C[C@H](CC(=O)N(CCO)Cc2ccccc2)C(=O)N[C@@H](c2ccccc2)COC1=O	nt	i	56	i	i	30	i	i	i
Oc1ccc(-c2nc3ccccn3c2NCc2ccc3c(c2)OCO3)cc1	i	i	55	i	i	30	53	i	i
COc1ccccc1CC1(C)C(=O)Nc2ccc(S(=O)(=O)NC3CCCCC3)cc21 (centres undefined)	nt	i	i	i	nt	nt	nt	nt	nt
O=C(CSc1nnc(Cc2cccs2)n1CCc1ccccc1)N1CCCc2ccccc21	i	i	57	i	i	22	58	i	i
CC(=O)Nc1cccc(NC(=O)/C=C/c2ccc(S(=O)(=O)N3CCOCC3)cc2)c1	nt	i	i	i	i	nt	nt	nt	nt
CCOc1ccc(-n2c(C)cc(/C=N\NC(=O)CC(=O)NC3CCCCC3)c2C)cc1	i	i	57	i	i	25	i	i	i
CC(=O)c1cccc(NC(=O)C2CC(=O)N(C3CCCC3)C2)c1 (centres undefined)	nt	i	i	i	i	nt	nt	nt	nt
COc1cccc(/C=N/Nc2ccc([N+](=O)[O-])cc2)c1O	i	i	i	i	i	nt	nt	nt	nt
Cc1noc(C)c1CSCC(=O)Nc1nc(-c2ccc(F)c(F)c2)cs1	nt	i	82	i	i	49	58	i	i
COc1ccc(OC)c(NC(=O)c2cc(-c3ccc(F)cc3OC(C)C)n[nH]2)c1	nt	i	i	i	nt	nt	nt	nt	nt
Cc1ccc(/C=N/NC(=O)CSc2nnc(-c3ccc(Cl)cc3)n2-c2ccccc2)o1	i	i	58	i	i	26	i	i	i
